Assay results: ChEMBL document CHEMBL1141000, “cis-Nitromethylene neonicotinoids as new nicotinic family: synthesis, structural diversity, and insecticidal evaluation of hexahydroimidazo[1,2-alpha]pyridine” (2008)
In brackets after ≈: the same amount, converted by molar mass.

What was measured:
Assay type in all cases: functional
Aphis craccivora [1] = experiment: Insecticidal activity against Aphis craccivora assessed as mortality at 500 mg/L
Aphis craccivora [2] = experiment: Insecticidal activity against Aphis craccivora
Nilaparvata lugens [3] = experiment: Insecticidal activity against imidacloprid-sensitive Nilaparvata lugens
How it was run: (§1)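 Nilaparvata lugens (brown planthopper), sensitive and imidacloprid-resistant strains tested separately, using a protocol similar to the pea aphid bioassay. Activity expressed as LC50 (mg/L).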

Nilaparvata lugens [4] = experiment: Insecticidal activity against imidacloprid-resistant Nilaparvata lugens; how it was run: as §1

CCOC1CC(C(C)C)C([N+](=O)[O-])=C2N(Cc3ccc(Cl)nc3)CCN21 (stereo unspecified)
Activity (Aphis craccivora [1]): 72%

CCC(C)OC1CC(C)C([N+](=O)[O-])=C2N(Cc3ccc(Cl)nc3)CCN21 (stereo unspecified)
Activity (Aphis craccivora [1]): 0%

CCCC1CC(OC(C)C)N2CCN(Cc3ccc(Cl)nc3)C2=C1[N+](=O)[O-] (stereo unspecified)
Activity (Aphis craccivora [1]): 79%

COC1C(C)CC([N+](=O)[O-])=C2N(Cc3ccc(Cl)nc3)CCN21 (stereo unspecified)
Activity (Aphis craccivora [1]): 73%

CC1C([N+](=O)[O-])=C2N(Cc3ccc(Cl)nc3)CCN2C(O)C1C (stereo unspecified)
Activity (Aphis craccivora [1]): 50%

O=[N+]([O-])C1=C2N(Cc3ccc(Cl)nc3)CCN2C(O)C2CCCCC12 (stereo unspecified)
Activity (Aphis craccivora [1]): 0%

CCCOC1CC(CC)C([N+](=O)[O-])=C2N(Cc3ccc(Cl)nc3)CCN21 (stereo unspecified)
LC50 (Aphis craccivora [2]): 86.4 µg/mL (≈ 227 µM) | Activity (Aphis craccivora [1]): 100%

CCC1CC(OC(C)C)N2CCN(Cc3ccc(Cl)nc3)C2=C1[N+](=O)[O-] (stereo unspecified)
LC50 (Aphis craccivora [2]): 88.9 µg/mL (≈ 233 µM) | Activity (Aphis craccivora [1]): 100%

CC1CC(OCc2ccccc2)N2CCN(Cc3ccc(Cl)nc3)C2=C1[N+](=O)[O-] (stereo unspecified)
Activity (Aphis craccivora [1]): 94%

CCC1CC(OC)N2CCN(Cc3ccc(Cl)nc3)C2=C1[N+](=O)[O-] (stereo unspecified)
LC50 (Nilaparvata lugens [3]): 1.07 µg/mL (≈ 3.03 µM) | Activity (Aphis craccivora [1]): 90% | LC50 (Nilaparvata lugens [4]): 8.87 µg/mL (≈ 25.1 µM)

CC1CC(OC2CCCCC2)N2CCN(Cc3ccc(Cl)nc3)C2=C1[N+](=O)[O-] (stereo unspecified)
Activity (Aphis craccivora [1]): 0%

COC1CC(c2ccccc2)C([N+](=O)[O-])=C2N(Cc3ccc(Cl)nc3)CCN21 (stereo unspecified)
Activity (Aphis craccivora [1]): 50%

CCOC1CC(c2ccccc2)C([N+](=O)[O-])=C2N(Cc3ccc(Cl)nc3)CCN21 (stereo unspecified)
Activity (Aphis craccivora [1]): 89%

CC1(O)CCC([N+](=O)[O-])=C2N(Cc3ccc(Cl)nc3)CCN21 (stereo unspecified)
Activity (Aphis craccivora [1]): 90%

CCCC1CC(OC)N2CCN(Cc3ccc(Cl)nc3)C2=C1[N+](=O)[O-] (stereo unspecified)
Activity (Aphis craccivora [1]): 89%

CCCOC1CC(CCC)C([N+](=O)[O-])=C2N(Cc3ccc(Cl)nc3)CCN21 (stereo unspecified)
Activity (Aphis craccivora [1]): 82%

CCCOC1CC(c2ccccc2)C([N+](=O)[O-])=C2N(Cc3ccc(Cl)nc3)CCN21 (stereo unspecified)
Activity (Aphis craccivora [1]): 45%

CC(C)OC1CC(c2ccccc2)C([N+](=O)[O-])=C2N(Cc3ccc(Cl)nc3)CCN21 (stereo unspecified)
Activity (Aphis craccivora [1]): 0%

CCC1C([N+](=O)[O-])=C2N(Cc3ccc(Cl)nc3)CCN2C(O)C1C (stereo unspecified)
Activity (Aphis craccivora [1]): 0%

CCCC1CC(O)N2CCN(Cc3ccc(Cl)nc3)C2=C1[N+](=O)[O-] (stereo unspecified)
Activity (Aphis craccivora [1]): 25%

O=[N+]([O-])C1=C2N(Cc3ccc(Cl)nc3)CCN2C(O)CC1c1ccc([N+](=O)[O-])cc1 (stereo unspecified)
Activity (Aphis craccivora [1]): 0%

CC(C)OC1CC(C)C([N+](=O)[O-])=C2N(Cc3ccc(Cl)nc3)CCN21 (stereo unspecified)
LC50 (Aphis craccivora [2]): 96.2 µg/mL (≈ 262 µM) | LC50 (Nilaparvata lugens [3]): 5.57 µg/mL (≈ 15.2 µM) | Activity (Aphis craccivora [1]): 100% | LC50 (Nilaparvata lugens [4]): 6.33 µg/mL (≈ 17.3 µM)

COC1CC(C)C([N+](=O)[O-])=C2N(Cc3ccc(Cl)nc3)CCN21 (stereo unspecified)
LC50 (Aphis craccivora [2]): 50 µg/mL (≈ 148 µM) | Activity (Aphis craccivora [1]): 100%

CCCCOC1CC(C)C([N+](=O)[O-])=C2N(Cc3ccc(Cl)nc3)CCN21 (stereo unspecified)
Activity (Aphis craccivora [1]): 58.4%

CC(C)C1CC(O)N2CCN(Cc3ccc(Cl)nc3)C2=C1[N+](=O)[O-] (stereo unspecified)
Activity (Aphis craccivora [1]): 0%

O=[N+]([O-])C1=C2N(Cc3ccc(Cl)nc3)CCN2C(O)CC1c1ccccc1 (stereo unspecified)
Activity (Aphis craccivora [1]): 30%

CCCCC1CC(O)N2CCN(Cc3ccc(Cl)nc3)C2=C1[N+](=O)[O-] (stereo unspecified)
Activity (Aphis craccivora [1]): 85%

C=CCOC1CC(C)C([N+](=O)[O-])=C2N(Cc3ccc(Cl)nc3)CCN21 (stereo unspecified)
Activity (Aphis craccivora [1]): 100%

CC1CC(O)N2CCN(Cc3ccc(Cl)nc3)C2=C1[N+](=O)[O-] (stereo unspecified)
LC50 (Aphis craccivora [2]): 31.5 µg/mL (≈ 97 µM) | LC50 (Nilaparvata lugens [3]): 20.7 µg/mL (≈ 63.8 µM) | Activity (Aphis craccivora [1]): 100% | LC50 (Nilaparvata lugens [4]): 7.36 µg/mL (≈ 22.7 µM)

CCOC1CC(CC)C([N+](=O)[O-])=C2N(Cc3ccc(Cl)nc3)CCN21 (stereo unspecified)
LC50 (Aphis craccivora [2]): 48.9 µg/mL (≈ 133 µM) | Activity (Aphis craccivora [1]): 100%

CC1CC(OCCO)N2CCN(Cc3ccc(Cl)nc3)C2=C1[N+](=O)[O-] (stereo unspecified)
Activity (Aphis craccivora [1]): 0%

CCCC1CC(OCC)N2CCN(Cc3ccc(Cl)nc3)C2=C1[N+](=O)[O-] (stereo unspecified)
Activity (Aphis craccivora [1]): 95%

CC1CC([N+](=O)[O-])=C2N(Cc3ccc(Cl)nc3)CCN2C1O (stereo unspecified)
Activity (Aphis craccivora [1]): 70%

CC(C)OC1C(C)CC([N+](=O)[O-])=C2N(Cc3ccc(Cl)nc3)CCN21 (stereo unspecified)
Activity (Aphis craccivora [1]): 67%

CCOC1CC(C)C([N+](=O)[O-])=C2N(Cc3ccc(Cl)nc3)CCN21 (stereo unspecified)
LC50 (Aphis craccivora [2]): 65.4 µg/mL (≈ 185 µM) | Activity (Aphis craccivora [1]): 100%

CC1CC(OCCCl)N2CCN(Cc3ccc(Cl)nc3)C2=C1[N+](=O)[O-] (stereo unspecified)
LC50 (Aphis craccivora [2]): 74.7 µg/mL (≈ 193 µM) | Activity (Aphis craccivora [1]): 100%

CC(C)COC1CC(C)C([N+](=O)[O-])=C2N(Cc3ccc(Cl)nc3)CCN21 (stereo unspecified)
Activity (Aphis craccivora [1]): 0%

CCC1CC(O)N2CCN(Cc3ccc(Cl)nc3)C2=C1[N+](=O)[O-] (stereo unspecified)
LC50 (Aphis craccivora [2]): 61 µg/mL (≈ 180 µM) | Activity (Aphis craccivora [1]): 100%

O=[N+]([O-])/N=C1\NCCN1Cc1ccc(Cl)nc1 [IMIDACLOPRID]
LC50 (Aphis craccivora [2]): 7.9 µg/mL (≈ 30.9 µM) | LC50 (Nilaparvata lugens [3]): 0.14 µg/mL (≈ 0.548 µM) | Activity (Aphis craccivora [1]): 100% | LC50 (Nilaparvata lugens [4]): 19.7 µg/mL (≈ 77.2 µM)

CCCOC1CC(C)C([N+](=O)[O-])=C2N(Cc3ccc(Cl)nc3)CCN21 (stereo unspecified) [PAICHONGDING]
LC50 (Aphis craccivora [2]): 33.7 µg/mL (≈ 91.8 µM) | LC50 (Nilaparvata lugens [3]): 7.35 µg/mL (≈ 20 µM) | Activity (Aphis craccivora [1]): 100% | LC50 (Nilaparvata lugens [4]): 7.2 µg/mL (≈ 19.6 µM)
